Screens as filed in PubChem.
AP ELISA ortho – alternative pathway complement inhibition, orthogonal assay; Human serum alternative complement pathway, LPS-coated ELISA, C3 deposition; tested in compound mixtures; inhibition, % at 5 µM; actives 0.08% (n = 62,000); AID 1235;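 active = inhibition above 30% in each of the two pooled mixtures holding the compound, so the lower value exceeds 30%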;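 also: 0% = serum in Mg-EGTA without compound and 100% = EDTA serum blank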
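Assay system: human serum alternative complement pathway, C3 deposition on LPS-coated wells; Dosing: 5 µM per compound in ten-compound mixtures; Detection: Anti-C3 ELISA, OD 450 nm; Buffer or medium: Mg2+-EGTA GVB++ buffer containing human serum at 1:15 dilution; Timing: 1 h at 37 °C; Replication: two different pools per compound.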
HePTP inh – blocks human HePTP tyrosine phosphatase; P35236; recombinant HePTP phosphatase activity, OD absorbance; inhibition, % at 20 µM; actives 0.64% (n = 110,000); AID 521; in the data active = inhibition above about 50%;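 also: plate controls were vehicle for no effect and reference inhibitor for full effect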
Target sequence (P35236 whole entry, looked up): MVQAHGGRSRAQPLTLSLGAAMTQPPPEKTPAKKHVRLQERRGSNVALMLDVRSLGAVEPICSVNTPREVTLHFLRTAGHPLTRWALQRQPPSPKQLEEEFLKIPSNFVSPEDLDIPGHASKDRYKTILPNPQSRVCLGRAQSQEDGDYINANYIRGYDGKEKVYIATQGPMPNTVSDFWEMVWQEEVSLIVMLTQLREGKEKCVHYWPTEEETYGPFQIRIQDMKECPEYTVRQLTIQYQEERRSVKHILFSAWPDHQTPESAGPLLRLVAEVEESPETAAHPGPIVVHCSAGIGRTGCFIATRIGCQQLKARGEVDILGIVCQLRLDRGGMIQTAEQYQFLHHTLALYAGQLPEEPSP
A340 absorber – compounds absorbing at 340 nm; compound absorbance at 340 nm, fold over control; fold change at 10 µM; 65,000 tested, under 10 active;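 active = at 10 µM dose, initial 340 nm absorbance at least 2 fold that of control wells; inactive = change under 2 fold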;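 also: initial absorbance extrapolated from kinetic A340 decline of NADH oxidation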
Starred values were filed as active, the others as inactive; · = not tested or not shown. Hits are enriched below; roughly 0.62% of the tested compounds scored in any of these assays.

SMILES	AP ELISA ortho	HePTP inh	A340 absorber
CCC(=NCCCN(CC)CC)c1c(O)n(-c2ccccc2)c(=O)[nH]c1=O	36*	1	1
CCN(CC)CCCN=C(C)c1c(O)n(-c2ccccc2)c(=O)[nH]c1=O	-19	-8	1.1
O=C(COc1ccccc1)N1CCN(Cc2c[nH]c3ccccc23)CC1	10	3	1.1
CCOc1ccc(N2C(=O)/C(=C/c3ccco3)C(=O)NC2=S)cc1	·	102*	·
Cn1cccc1/C=C1/C(=O)NC(=S)N(c2ccc(Cl)cc2)C1=O	·	100*	·
CC(=O)OC1(c2ccccc2)CC(C)CN(C(C)(C)C)C1 (stereo unspecified)	·	-6	·
COc1ccc(OCC(=O)Nc2ccc(Br)cc2C(=O)c2ccccc2)cc1	·	-11	·
COc1ccc(CN2CCN(Cc3ccc(SC)cc3)CC2)cc1	·	72*	·
O=C(Cc1ccccc1)N1CCN(Cc2c[nH]c3ccccc23)CC1	42*	2	1
c1cc(CN2CCN(C3CC4CCC3C4)CC2)ccn1 (stereo unspecified)	·	-4	·
CCOC(=O)C(C)(C)ON1CC1(C(F)(F)F)C(F)(F)F (stereo unspecified)	·	7	·
CN1C(=O)NC(=O)/C(=C/c2ccc(I)o2)C1=O	·	-4	·
COC(=O)c1ccc(-c2ccc(C=C3C(=O)NC(=S)NC3=O)o2)cc1	·	-10	·
CCOc1ccc(N2C(=O)NC(=O)/C(=C\c3ccc(C)o3)C2=O)cc1	·	-4	·
COc1ccc(CN2CCN(Cc3cccc(OC)c3)CC2)cc1	·	-8	·
COc1ccccc1CCNCc1cccc(Cl)c1	·	-2	·
O=C1NC(=O)C(=Cc2ccccc2OCc2ccccc2Cl)C(=O)N1	·	1	·
O=C1NC(=S)NC(=O)C1=Cc1ccc(-c2ccc(S(=O)(=O)Nc3nccs3)cc2)o1	·	100*	·
CCOc1cc(C)cc2oc(=O)c3c(c12)CCC3	·	104*	·
O=C1NC(=S)N(c2cccc(Br)c2)C(=O)/C1=C/c1ccco1	·	102*	·
Clc1ccc(CCNCc2ccc3c(c2)OCO3)c(Cl)c1	·	-1	·
CC(C)c1ccc(N2C(=O)NC(=O)/C(=C/c3ccco3)C2=O)cc1	·	-20	·
O=C1NC(=S)N(c2cccc(Cl)c2)C(=O)/C1=C/c1ccc(Cl)cc1	·	13	·
O=c1c2ccccc2nc(/C=C\c2ccc(O)cc2)n1-c1ccc(O)cc1	·	7	·
CCN1C(=O)C(=Cc2ccc(N(CC)CC)cc2)C(=O)N(CC)C1=S	·	7	·
CN1C(=O)NC(=O)/C(=C\c2ccc([N+](=O)[O-])o2)C1=O	·	97*	·
Cc1cc(OCC(N)=O)c2c3c(c(=O)oc2c1)CCC3	·	3	·
c1cc(CN2CCN(C3C4CC5CC(C4)CC3C5)CC2)ccn1 (stereo unspecified)	·	4	·
Cn1c(O)c(/C=C2/C=CC=N2)c(=O)n(-c2ccccc2)c1=S	·	101*	·
COc1ccccc1CC(=O)N1CCN(C)CC1	·	3	·
